Laboratory results from ChEMBL document CHEMBL4325889, “Natural products hybrids: 3,5,4'-Trimethoxystilbene-5,6,7-trimethoxyflavone chimeric analogs as potential cytotoxic agents against diverse human cancer cells” (Eur J Med Chem, 2019).

Key:
Assay type in all cases: functional
Malme-3M = experiment: Growth inhibition of human MALME-3M cells at 10 uM after 48 hrs by SRB assay relative to control; conditions: read-out: GI
In short: (§1)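 Screened at the National Cancer Institute by the standard NCI protocol using the sulforhodamine B assay, which measures cellular protein. Single dose of 10 µM. Result is percent growth inhibition; values above 100% mean cell number fell below the initial population. Values are the average of duplicates.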

786-0 = experiment: Growth inhibition of human 786-0 cells at 10 uM after 48 hrs by SRB assay relative to control; conditions: 786-0, 48 h, read-out: GI; in short: as §1
K562 = experiment: Growth inhibition of human K562 cells at 10 uM after 48 hrs by SRB assay relative to control; conditions: K562, 48 h, read-out: GI; in short: as §1
NCI-H226 = experiment: Growth inhibition of human NCI-H226 cells at 10 uM after 48 hrs by SRB assay relative to control; conditions: NCI-H226, 48 h, read-out: GI; in short: as §1
SNB-75 = experiment: Growth inhibition of human SNB75 cells at 10 uM after 48 hrs by SRB assay relative to control; conditions: SNB-75, 48 h, read-out: GI
In short: (§2)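 NCI screen against its human cancer cell line panel by the standard NCI protocol, SRB protein stain. Single dose of 10 μM. Percent growth inhibition versus control; values above 100% mean the cell population fell below the starting number. Each value is the mean of duplicates.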

DU-145 = experiment: Growth inhibition of human DU145 cells at 10 uM after 48 hrs by SRB assay relative to control; conditions: DU-145, 48 h, read-out: GI; in short: as §1
TK-10 = experiment: Growth inhibition of human TK10 cells at 10 uM after 48 hrs by SRB assay relative to control; conditions: TK-10, 48 h, read-out: GI; in short: as §2
RPMI-8226 = experiment: Growth inhibition of human RPMI8226 cells at 10 uM after 48 hrs by SRB assay relative to control; conditions: RPMI-8226, 48 h, read-out: GI; in short: as §1
SF-295 = experiment: Growth inhibition of human SF295 cells at 10 uM after 48 hrs by SRB assay relative to control; conditions: SF-295, 48 h, read-out: GI; in short: as §1
CCRF-CEM = experiment: Growth inhibition of human CCRF-CEM cells at 10 uM after 48 hrs by SRB assay relative to control; conditions: read-out: GI; in short: as §1
RXF 393 = experiment: Growth inhibition of human RXF393 cells at 10 uM after 48 hrs by SRB assay relative to control; conditions: RXF 393, 48 h, read-out: GI; in short: as §1
HOP-62 = experiment: Growth inhibition of human HOP62 cells at 10 uM after 48 hrs by SRB assay relative to control; conditions: HOP-62, 48 h, read-out: GI; in short: as §1
NCI-H522 = experiment: Growth inhibition of human NCI-H522 cells at 10 uM after 48 hrs by SRB assay relative to control; conditions: NCI-H522, 48 h, read-out: GI; in short: as §1
HT-29 = experiment: Growth inhibition of human HT-29 cells at 10 uM after 48 hrs by SRB assay relative to control; conditions: HT-29, 48 h, read-out: GI; in short: as §1
PC-3 = experiment: Growth inhibition of human PC3 cells at 10 uM after 48 hrs by SRB assay relative to control; conditions: PC-3, 48 h, read-out: GI; in short: as §1
ACHN = experiment: Growth inhibition of human ACHN cells at 10 uM after 48 hrs by SRB assay relative to control; conditions: read-out: GI; in short: as §1
MDA-MB-435 = experiment: Growth inhibition of human MDA-MB-435 cells at 10 uM after 48 hrs by SRB assay relative to control; conditions: MDA-MB-435, 48 h, read-out: GI; in short: as §1
OVCAR-5 = experiment: Growth inhibition of human OVCAR5 cells at 10 uM after 48 hrs by SRB assay relative to control; conditions: OVCAR-5, 48 h, read-out: GI; in short: as §1
IGROV-1 = experiment: Growth inhibition of human IGROV1 cells at 10 uM after 48 hrs by SRB assay relative to control; conditions: IGROV-1, 48 h, read-out: GI; in short: as §1
SK-MEL-5 = experiment: Growth inhibition of human SK-MEL-5 cells at 10 uM after 48 hrs by SRB assay relative to control; conditions: SK-MEL-5, 48 h, read-out: GI; in short: as §1
HCT-15 = experiment: Growth inhibition of human HCT15 cells at 10 uM after 48 hrs by SRB assay relative to control; conditions: HCT-15, 48 h, read-out: GI; in short: as §1
SN12C = experiment: Growth inhibition of human SN12C cells at 10 uM after 48 hrs by SRB assay relative to control; conditions: read-out: GI; in short: as §1
SNB-19 = experiment: Growth inhibition of human SNB19 cells at 10 uM after 48 hrs by SRB assay relative to control; conditions: SNB-19, 48 h, read-out: GI; in short: as §2
SW-620 = experiment: Growth inhibition of human SW620 cells at 10 uM after 48 hrs by SRB assay relative to control; conditions: SW-620, 48 h, read-out: GI; in short: as §2
BT-549 = experiment: Growth inhibition of human BT549 cells at 10 uM after 48 hrs by SRB assay relative to control; conditions: BT-549, 48 h, read-out: GI; in short: as §1
MOLT-4 = experiment: Growth inhibition of human MOLT4 cells at 10 uM after 48 hrs by SRB assay relative to control; conditions: MOLT-4, 48 h, read-out: GI; in short: as §1
NCI-H460 = experiment: Growth inhibition of human NCI-H460 cells at 10 uM after 48 hrs by SRB assay relative to control; conditions: NCI-H460, 48 h, read-out: GI; in short: as §1
MDA-MB-468 = experiment: Growth inhibition of human MDA-MB-468 cells at 10 uM after 48 hrs by SRB assay relative to control; conditions: MDA-MB-468, 48 h, read-out: GI; in short: as §1
SF-539 = experiment: Growth inhibition of human SF539 cells at 10 uM after 48 hrs by SRB assay relative to control; conditions: SF-539, 48 h, read-out: GI; in short: as §1
HL-60(TB) = experiment: Growth inhibition of human HL-60(TB) cells at 10 uM after 48 hrs by SRB assay relative to control; conditions: HL-60, 48 h, read-out: GI
In short: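 Run at NCI under its standard single-dose protocol against a leukemia cell panel. Cells were exposed to 10 µM; growth was read by sulforhodamine B staining of cellular protein and expressed as % growth inhibition versus untreated control. Values above 100% mean the cell population fell below the starting count (cytocidal). Each value is the average of duplicates.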

SK-MEL-28 = experiment: Growth inhibition of human SK-MEL-28 cells at 10 uM after 48 hrs by SRB assay relative to control; conditions: SK-MEL-28, 48 h, read-out: GI; in short: as §1
NCI-H23 = experiment: Growth inhibition of human NCI-H23 cells at 10 uM after 48 hrs by SRB assay relative to control; conditions: NCI-H23, 48 h, read-out: GI; in short: as §1
OVCAR-8 = experiment: Growth inhibition of human OVCAR8 cells at 10 uM after 48 hrs by SRB assay relative to control; conditions: OVCAR-8, 48 h, read-out: GI; in short: as §1

| Compound | inhibition of growth at 10 µM (Malme-3M) [%] | inhibition of growth at 10 µM (786-0) [%] | inhibition of growth at 10 µM (K562) [%] | inhibition of growth at 10 µM (NCI-H226) [%] | inhibition of growth at 10 µM (SNB-75) [%] | inhibition of growth at 10 µM (DU-145) [%] | inhibition of growth at 10 µM (TK-10) [%] | inhibition of growth at 10 µM (RPMI-8226) [%] | inhibition of growth at 10 µM (SF-295) [%] | inhibition of growth at 10 µM (CCRF-CEM) [%] | inhibition of growth at 10 µM (RXF 393) [%] | inhibition of growth at 10 µM (HOP-62) [%] | inhibition of growth at 10 µM (NCI-H522) [%] | inhibition of growth at 10 µM (HT-29) [%] | inhibition of growth at 10 µM (PC-3) [%] | inhibition of growth at 10 µM (ACHN) [%] | inhibition of growth at 10 µM (MDA-MB-435) [%] | inhibition of growth at 10 µM (OVCAR-5) [%] | inhibition of growth at 10 µM (IGROV-1) [%] | inhibition of growth at 10 µM (SK-MEL-5) [%] | other results |
| --- | --- | --- | --- | --- | --- | --- | --- | --- | --- | --- | --- | --- | --- | --- | --- | --- | --- | --- | --- | --- | --- |
| COc1ccc(NC(=O)c2cccc(-c3cc(=O)c4c(OC)c(OC)c(OC)cc4o3)c2)cc1 | 21.4 | 29.3 | 50.4 | 18.5 | 19.7 | 26.3 | 15.7 | 87.5 | 33.6 | 50.7 | 59.9 | 31 | 39 | 32.9 | 38.8 | 33.4 | 23.8 | 16.8 | 38.7 | 59.1 | inhibition of growth at 10 µM (HCT-15): 52.9%; inhibition of growth at 10 µM (SN12C): 35%; inhibition of growth at 10 µM (SNB-19): 8.54%; inhibition of growth at 10 µM (SW-620): 6.52%; inhibition of growth at 10 µM (BT-549): 53.1%; inhibition of growth at 10 µM (MOLT-4): 36.8%; inhibition of growth at 10 µM (NCI-H460): 33.9%; inhibition of growth at 10 µM (MDA-MB-468): 24.3%; inhibition of growth at 10 µM (SF-539): 27.7%; inhibition of growth at 10 µM (HL-60(TB)): 21.2%; inhibition of growth at 10 µM (SK-MEL-28): 28.7%; inhibition of growth at 10 µM (NCI-H23): 28.7%; inhibition of growth at 10 µM (OVCAR-8): 46.1% |
| COc1cccc(NC(=O)c2cccc(-c3cc(=O)c4c(OC)c(OC)c(OC)cc4o3)c2)c1 | 15.2 | 31.1 | 59.7 | 36.7 | 10.2 | 28.2 | 21.2 | 83 | 29.2 | 59.5 | 52.1 | 40.5 | 53.4 | 49.2 | 42.9 | 37.5 | 18.8 | 9.93 | 46.7 | 36.1 | inhibition of growth at 10 µM (HCT-15): 45.3%; inhibition of growth at 10 µM (SN12C): 37.7%; inhibition of growth at 10 µM (SNB-19): 17.5%; inhibition of growth at 10 µM (SW-620): 10.4%; inhibition of growth at 10 µM (BT-549): 45.8%; inhibition of growth at 10 µM (MOLT-4): 51.5%; inhibition of growth at 10 µM (NCI-H460): 39.9%; inhibition of growth at 10 µM (MDA-MB-468): 21%; inhibition of growth at 10 µM (SF-539): 22.5%; inhibition of growth at 10 µM (HL-60(TB)): 31.3%; inhibition of growth at 10 µM (SK-MEL-28): 26.6%; inhibition of growth at 10 µM (NCI-H23): 36.9%; inhibition of growth at 10 µM (OVCAR-8): 53% |
